This note sets out measurements from ChEMBL document CHEMBL1123563, “New antifilarial agents. 1. Epoxy sulfonamides and ethynesulfonamides” (J Med Chem, 1987).

Active and inactive are the calls of the source.

Assay [1] deals with molinema dessetae. In words: Antifilarial activity against Molinema dessetae in vivo against male adult worms at a dose of 200 mg/kg subcutaneously once a day for 5 days; Inactive. The format is functional, organism-based. More on the design: dose 200 mg/kg. The method, boiled down: (§1)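 Proechimys oris of both sexes were each infected with 200 infective larvae dissected from Aedes aegypti mosquitoes. Microfilaremia was checked, and the rodents were treated 150–180 days post-infection. Compound was given subcutaneously as a 1% carboxymethylcellulose suspension once daily for 5 consecutive days. Microfilaremia was followed for 6 weeks, then adult male and female worms were counted at autopsy. A compound was scored active if no males and ≤1.6 females were found (p = 0.12).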

The nature of assay [2]: Antifilarial activity against Molinema dessetae in vivo in Proechimys oris the natural host at a dose of 200 mg/kg subcutaneously once a day for 5 days. Value is expressed as number of infected P. oris. To be noted: route subcutaneous. The format is functional. The method, boiled down: as §1
The nature of assay [3]: Effective concentration of compound necessary to kill 50% of infective larvae of Molinema dessetae after 7 days was determined in vitro; Value ranges from 20-100. The format is functional. The method, boiled down:
(§2)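 Infective larvae from the intermediate host were decontaminated and held 20 per 1.5 mL in a biphasic medium: L929 feeder layer with RPMI and fetal calf serum (90:10), plus penicillin and streptomycin. Compound solutions at several concentrations were made in DMSO, and 10 μL of each was added. After 7 days, survival was corrected by control, in duplicate runs. EC ranges are given in μM.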

Assay [4] has as its system molinema dessetae. In words: Antifilarial activity against Molinema dessetae in vivo against female adult worms at a dose of 200 mg/kg subcutaneously once a day for 5 days. The format is functional, organism-based. More on the design: dose 200 mg/kg. The method, boiled down:
as §1

In assay [5] the test system is molinema dessetae. In words: Effective concentration of compound necessary to kill 90% of infective larvae of Molinema dessetae after 7 days was determined in vitro; Value ranges from 100-500. The format is functional. The method, boiled down:
as §2

The test system of assay [6] is molinema dessetae. In words: Antifilarial activity against Molinema dessetae in vivo against female adult worms at a dose of 0.2 mg/kg subcutaneously once a day for 5 days; Active. The format is functional, organism-based. More on the design: dose 0.2 mg/kg.
Assay [7] concerns molinema dessetae. The experiment in a line: Antifilarial activity against Molinema dessetae in vivo against male adult worms at a dose of 0.2 mg/kg subcutaneously once a day for 5 days; Active. The format is functional, organism-based. More on the design: dose 0.2 mg/kg.
For assay [8], the system named is molinema dessetae. The experiment in a line: Antifilarial activity against Molinema dessetae in vivo in Proechimys oris the natural host at a dose of 0.2 mg/kg subcutaneously once a day for 5 days. Value is expressed as number of infected P. oris. On the set-up: dose 0.2 mg/kg. The format is functional, organism-based.
Assay [9] deals with molinema dessetae.
The subject of assay [10] is molinema dessetae. The experiment in a line: Antifilarial activity against Molinema dessetae in vivo against male adult worms at a dose of 200 mg/kg subcutaneously once a day for 5 days; Active. More on the design: dose 200 mg/kg. The format is functional, organism-based. The method, boiled down:
as §1

Assay [11] has as its system molinema dessetae. In words: Antifilarial activity against Molinema dessetae in vivo against male adult worms at a dose of 50 mg/kg subcutaneously once a day for 5 days; Inactive. The format is functional, organism-based. On the set-up: dose 50 mg/kg. The method, boiled down: as §1
Assay [12] can be described thus: Antifilarial activity against Molinema dessetae in vivo in Proechimys oris the natural host at a dose of 50 mg/kg subcutaneously once a day for 5 days. Value is expressed as number of infected P. oris. The format is functional. The settings on record: route subcutaneous. The method, boiled down: as §1
Assay [13] relates to molinema dessetae. The experiment in a line: Antifilarial activity against Molinema dessetae in vivo against female adult worms at a dose of 200 mg/kg subcutaneously once a day for 5 days; Active. The format is functional, organism-based. More on the design: dose 200 mg/kg. The method, boiled down: as §1
Assay [14] deals with molinema dessetae. The experiment in a line: Antifilarial activity against Molinema dessetae in vivo against male adult worms at a dose of 10 mg/kg subcutaneously once a day for 5 days; Active. The format is functional, organism-based. More on the design: dose 10 mg/kg. The method, boiled down:
as §1

Assay [15] is described as follows: Antifilarial activity against Molinema dessetae in vivo in Proechimys oris the natural host at a dose of 10 mg/kg subcutaneously once a day for 5 days. Value is expressed as number of infected P. oris. The format is functional. The settings on record: route subcutaneous. The method, boiled down:
as §1

Assay [16] relates to molinema dessetae. The experiment in a line: Antifilarial activity against Molinema dessetae in vivo against female adult worms at a dose of 10 mg/kg subcutaneously once a day for 5 days; Active. The format is functional, organism-based. On the set-up: dose 10 mg/kg. The method, boiled down: as §1
For assay [17], the system named is molinema dessetae. In words: Effective concentration of compound necessary to kill 90% of infective larvae of Molinema dessetae after 7 days was determined in vitro; Value ranges from 20-100. The format is functional. The method, boiled down: as §2
Assay [18] deals with molinema dessetae. The experiment in a line: Antifilarial activity against Molinema dessetae in vivo against female adult worms at a dose of 100 mg/kg subcutaneously once a day for 5 days; Active. The format is functional, organism-based. On the set-up: dose 100 mg/kg. The method, boiled down:
as §1

For assay [19], the system named is molinema dessetae. In words: Antifilarial activity against Molinema dessetae in vivo against male adult worms at a dose of 100 mg/kg subcutaneously once a day for 5 days; Active. The format is functional, organism-based. More on the design: dose 100 mg/kg. The method, boiled down: as §1
Assay [20] can be described thus: Antifilarial activity against Molinema dessetae in vivo in Proechimys oris the natural host at a dose of 100 mg/kg subcutaneously once a day for 5 days. Value is expressed as number of infected P. oris. The format is functional. To be noted: route subcutaneous. The method, boiled down: as §1
In assay [21] the test system is molinema dessetae. In words: Antifilarial activity against Molinema dessetae in vivo against male adult worms at a dose of 40 mg/kg subcutaneously once a day for 5 days; Active. The format is functional, organism-based. More on the design: dose 40 mg/kg.
Assay [22] in a line: Antifilarial activity against Molinema dessetae in vivo in Proechimys oris the natural host at a dose of 40 mg/kg subcutaneously once a day for 5 days. Value is expressed as number of infected P. oris. The format is functional. The settings on record: route subcutaneous.
The nature of assay [23]: Effective concentration of compound necessary to kill 50% of infective larvae of Molinema dessetae after 7 days was determined in vitro; Value ranges from 100-500. The format is functional. The method, boiled down:
as §2

In assay [24] the test system is molinema dessetae. In words: Antifilarial activity against Molinema dessetae in vivo against female adult worms at a dose of 40 mg/kg subcutaneously once a day for 5 days; Active. On the set-up: dose 40 mg/kg. The format is functional, organism-based.
The test system of assay [25] is molinema dessetae. The experiment in a line: Antifilarial activity against Molinema dessetae in vivo against female adult worms at a dose of 1000 mg/kg subcutaneously once a day for 5 days; Active. The format is functional, organism-based. On the set-up: dose 1000 mg/kg.
Assay [26] concerns molinema dessetae. In words: Antifilarial activity against Molinema dessetae in vivo against male adult worms at a dose of 1000 mg/kg subcutaneously once a day for 5 days; Active. The format is functional, organism-based. More on the design: dose 1000 mg/kg.
The nature of assay [27]: Antifilarial activity against Molinema dessetae in vivo in Proechimys oris the natural host at a dose of 1000 mg/kg subcutaneously once a day for 5 days. Value is expressed as number of infected P. oris. To be noted: route subcutaneous. The format is functional.
Assay [28] in a line: Effective concentration of compound necessary to kill 50% of infective larvae of Molinema dessetae after 7 days was determined in vitro. The format is functional.

As to `CCCN1CCN(S(=O)(=O)C2OC2c2ccccc2)CC1` (stereo unspecified), the outcome with molinema dessetae [1] and in the assay on molinema dessetae [4] was inactive. The Activity in assay [2] was found to be 2. This compound yielded an EC50 in [3] of 100 µM. Besides, the EC90 with molinema dessetae [5] was 500 µM.
Take IVERMECTIN: the result in the assay on molinema dessetae [6] and in the assay with molinema dessetae [7] was Active. In the assay on molinema dessetae [8], the Activity was determined as 2. Also, the EC90 in the assay with molinema dessetae [9] is less than 20 µM.
For `CN(C)S(=O)(=O)[C@@H]1O[C@H]1c1ccccc1`, the outcome in the assay with molinema dessetae [10] and with molinema dessetae [13] was Active. Further, the result in the assay on molinema dessetae [11] was inactive. The Activity in assay [2] and in assay [12] was 2 each time. A half-maximal response in assay [3] (EC50) required 100 µM. In the assay with molinema dessetae [5], this compound yielded an EC90 of 500 µM.
Consider `CN1CCN(S(=O)(=O)[C@@H]2O[C@H]2c2ccccc2)CC1`, for which the result in the assay with molinema dessetae [14] and in the assay on molinema dessetae [16] was Active. In addition, in [15], the Activity came to 4. Moreover, the EC50 in assay [3] came to 100 µM. In the assay on molinema dessetae [17], the EC90 worked out at 100 µM.
Take `O=S(=O)([C@@H]1O[C@H]1c1ccccc1)N1CCOCC1`: the result with molinema dessetae [18] and in the assay with molinema dessetae [19] was Active. In assay [20], this compound yielded an Activity of 3. The response in [3] was half-maximal at 100 µM (EC50). The compound also displayed an EC90 with molinema dessetae [17] of 100 µM.
Take `Cc1ccc(C(=O)Nc2ccc(S(=O)(=O)O)c3cc(S(=O)(=O)O)cc(S(=O)(=O)O)c23)cc1NC(=O)c1cccc(NC(=O)Nc2cccc(C(=O)Nc3cc(C(=O)Nc4ccc(S(=O)(=O)O)c5cc(S(=O)(=O)O)cc(S(=O)(=O)O)c45)ccc3C)c2)c1` [SURAMIN]: the result with molinema dessetae [21] and with molinema dessetae [24] was Active. The Activity in assay [22] stood at 2. In assay [23], this compound came in with an EC50 of 500 µM. For the same compound, the EC90 with molinema dessetae [5] worked out at 500 µM.
On to `C[C@@H]1O[C@@H]1P(=O)([O-])[O-].[Na+].[Na+]` [PHOSPHOMYCIN DISODIUM], for which the outcome in the assay with molinema dessetae [25] and in the assay on molinema dessetae [26] was Active. In addition, the Activity in [27] was found to be 2. In [28], this compound displayed a 50% effective concentration (EC50) of more than 500 µM. In the assay on molinema dessetae [9], this compound returned an EC90 of more than 500 µM.

As a reminder, the EC50 is the concentration at which the effect is half-maximal. Lower therefore signals greater potency. The term EC90 denotes the concentration at which the effect reaches the 90% level. A higher EC90 goes with weaker potency.
